The source of these data is ChEMBL document CHEMBL1126882, “Orally active central dopamine and serotonin receptor ligands: 5-, 6-, 7-, and 8-[[trifluoromethyl)sulfonyl]oxy]-2-(di-n-propylamino)tetralins and the formation of active metabolites in vivo” (J Med Chem, 1993).

SMILES strings stand for the structures. Activity calls are given as the source filed them.

Series [1] relates to Rattus norvegicus. The series is described as follows: Effective dose for half-maximal decrease in the accumulation of 5-hydroxytryptophan (5-HTP) in reserpinized rat brain limbic area by sc administration; Inactive. In kind it is functional, organism-based. Summed up: (§1)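 Male Sprague-Dawley rats (200-300 g) got reserpine 5 mg/kg sc 18 h before. The test drug (saline) was given sc or po (po rats fasted 18 h), with NSD 1015, 30 min before decapitation. DOPA and 5-HTP in limbic, striatal and hemispheral tissue were measured by HPLC-ED. ED50 (half-maximal decrease) was taken from 4-6-dose curves, with deviation estimated graphically from SEM.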

The nature of series [2]: Effective dose for half-maximal decrease in the accumulation of 5-hydroxytryptophan (5-HTP) in reserpinized rat brain hemispheral area by po administration. In kind it is functional. Summed up: as §1
For series [3], the system named is Rattus norvegicus. The series is described as follows: Effective dose for half-maximal decrease in the accumulation of 5-hydroxytryptophan (5-HTP) in reserpinized rat brain hemispheral area by sc administration; Inactive. In kind it is functional, organism-based. The procedure, abridged: as §1
In series [4] the target is T1, Dopamine receptor (Rattus norvegicus) (UniProt P25115+P19020+P30729+P18901+P61169). The series is described as follows: Effective dose for half-maximal decrease in the accumulation of DOPA in reserpinized rat brain striatal area by po administration. The class given is functional, organism-based. Summed up:
as §1

A short description of series [5]: Effective dose for half-maximal decrease in the accumulation of 5-hydroxytryptophan (5-HTP) in reserpinized rat brain limbic area by po administration. In kind it is functional. Summed up:
as §1

Series [6] concerns the target T1, Dopamine receptor (Rattus norvegicus). The series is described as follows: Effective dose for half-maximal decrease in the accumulation of DOPA in reserpinized rat brain limbic area by sc administration. In kind it is functional, organism-based. Summed up:
as §1

For series [7] the target is unchanged. The series is described as follows: Effective dose for half-maximal decrease in the accumulation of DOPA in reserpinized rat brain hemispheral area by po administration. In kind it is functional, organism-based. The procedure, abridged:
as §1

Series [8] in a line: Effective dose for half-maximal decrease in the accumulation of 5-hydroxytryptophan (5-HTP) in reserpinized rat brain striatal area by po administration. In kind it is functional. The procedure, abridged:
as §1

Series [9] deals with T1, Dopamine receptor (Rattus norvegicus). The series is described as follows: Effective dose for half-maximal decrease in the accumulation of DOPA in reserpinized rat brain hemispheral area by sc administration; Inactive. The class given is functional, organism-based. Summed up: as §1
A further series addresses D(2) dopamine receptor (Rattus norvegicus, UniProt P61169). The series is described as follows: Binding affinity against dopamine receptor D2 in rat brain tissue using [3H]spiperone. The class given is tissue-based. Summed up:
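Rat striatal membranes were prepared in 50 mM potassium phosphate (pH 7.4). They were incubated with 0.5 nM [3H]spiperone (3 mg original tissue) for 10 min at 37 °C. Specific binding was defined with 10 μM 6,7-ADTN. Six drug concentrations (10⁻⁴-10⁻⁹ M) were tested, in triplicate or in a single experiment.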

Series [10] has as its target T1, Dopamine receptor (Rattus norvegicus). The series is described as follows: Effective dose for half-maximal decrease in the accumulation of DOPA in reserpinized rat brain limbic area by po administration. In kind it is functional, organism-based. Summed up: as §1
Series [11] deals with Rattus norvegicus. The series is described as follows: Effective dose for half-maximal decrease in the accumulation of 5-hydroxytryptophan (5-HTP) in reserpinized rat brain striatal area by sc administration; Inactive. The class given is functional, organism-based. The procedure, abridged:
as §1

Series [12] addresses T1, Dopamine receptor (Rattus norvegicus). The series is described as follows: Effective dose for half-maximal decrease in the accumulation of DOPA in reserpinized rat brain striatal area by sc administration. In kind it is functional, organism-based. Summed up: as §1
Series [13] addresses T2, 5-hydroxytryptamine receptor 1A (Rattus norvegicus, UniProt P19327).
T2 sequence (P19327 whole entry): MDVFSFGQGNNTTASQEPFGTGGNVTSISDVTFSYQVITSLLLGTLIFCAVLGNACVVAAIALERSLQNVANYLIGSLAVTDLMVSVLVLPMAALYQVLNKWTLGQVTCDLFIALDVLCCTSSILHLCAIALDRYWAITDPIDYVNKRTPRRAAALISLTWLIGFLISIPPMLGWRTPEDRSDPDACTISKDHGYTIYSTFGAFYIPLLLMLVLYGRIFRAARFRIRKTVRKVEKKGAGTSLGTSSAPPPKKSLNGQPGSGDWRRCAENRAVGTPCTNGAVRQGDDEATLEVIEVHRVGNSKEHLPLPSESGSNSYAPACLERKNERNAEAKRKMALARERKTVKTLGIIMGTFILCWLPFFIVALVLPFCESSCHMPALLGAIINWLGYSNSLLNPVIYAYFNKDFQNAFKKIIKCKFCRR
The series is described as follows: Binding affinity against 5-hydroxytryptamine 1A receptor in homogenated rat brain tissue, using by [3H]8-OH-DPAT as radioligand. In kind it is tissue-based. The procedure, abridged:
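Rat brain homogenate was washed and preincubated in 50 mM Tris (pH 8.0) containing NaCl, CaCl2 and MgCl2, plus 10 μM pargyline. Nonspecific binding was defined with 10 μM 5-HT. Six drug concentrations (10⁻⁴-10⁻⁹ M) were tested, triplicate or single run. IC50 came from a semilog plot with linear regression.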

Series [14] has as its target T1, Dopamine receptor (Rattus norvegicus). The series is described as follows: Effective dose for half-maximal decrease in the accumulation of DOPA in reserpinized rat brain striatal area by sc administration; partial response at the highest dose tested. In kind it is functional, organism-based. Summed up:
as §1

Series [15] is described as follows: Half-lives were estimated from the elimination phase of the blood conc-time curve after oral administration. The class given is ADME, organism-based. The following applies: whole blood. The procedure, abridged: (§2)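 Male Sprague-Dawley rats (300 g) with arterial catheters were dosed 24 h after surgery. Doses: 40 μmol/kg po by gavage and 5 μmol/kg iv, or 20 po and 1 iv. Po rats were fasted 18 h. Blood was sampled from 5 min to 12 h and measured by GC-MS after extraction at pH 11 against an internal standard, samples in duplicate. AUC po/iv came from n = 4 per route. Half-life was read graphically from the oral elimination phase.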

A short description of series [16]: Effective dose for half-maximal decrease in the accumulation of 5-hydroxytryptophan (5-HTP) in reserpinized rat brain limbic area by sc administration. The class given is functional. The procedure, abridged: as §1
Series [17] has as its system Rattus norvegicus. The series is described as follows: post-synaptic agonistic effects by increase in locomotor activity at the dose of 50 umol/kg, sc in reserpinized rat (p<0.005). The class given is functional.
For series [18], the target named is T1, Dopamine receptor (Rattus norvegicus). The series is described as follows: Effective dose for half-maximal decrease in the accumulation of DOPA in reserpinized rat brain limbic area by sc administration; partial response at the highest dose tested. The class given is functional, organism-based. The procedure, abridged: as §1
Series [19] in a line: Area under curve ratio was determined (po/iv). In kind it is functional. Summed up:
as §2

Series [20] in a line: Effective dose for half-maximal decrease in the accumulation of 5-hydroxytryptophan (5-HTP) in reserpinized rat brain hemispheral area by sc administration. The class given is functional. The procedure, abridged: as §1
For series [21], the target named is T1, Dopamine receptor (Rattus norvegicus). The series is described as follows: Effective dose for half-maximal decrease in the accumulation of DOPA in reserpinized rat brain striatal area by po administration; partial response at the highest dose tested. The class given is functional, organism-based. Summed up:
as §1

Series [22] shares this target. The series is described as follows: Effective dose for half-maximal decrease in the accumulation of DOPA in reserpinized rat brain limbic area by po administration; partial response at the highest dose tested. In kind it is functional, organism-based. Summed up:
as §1

Series [23] is described as follows: Effective dose for half-maximal decrease in the accumulation of 5-hydroxytryptophan (5-HTP) in reserpinized rat brain striatal area by sc administration. The class given is functional. Summed up: as §1
The species entered for series [24] is Rattus norvegicus. The series is described as follows: DA agonist induced behavior was charecterised by increased locomotion, sniffing and licking.+ indicates low intensity of behavioral effect. In kind it is functional, organism-based. Summed up:
(§3)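 Male Sprague-Dawley rats (200-300 g) given reserpine 5 mg/kg sc in the neck 18 h before testing. The test compound, in 0.9% saline, was given sc in the neck (n = 4-5). Rats were placed singly in photocell motility meters right after dosing. Counts were recorded over 30 min, alongside gross behavioural observation of 5-HT and DA signs. Statistics: ANOVA with Fischer's PLSD versus reserpine controls.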

Series [25] deals with Rattus norvegicus. The series is described as follows: Effective dose for half-maximal decrease in the accumulation of 5-hydroxytryptophan (5-HTP) in reserpinized rat brain striatal area by sc administration; partial response at the highest dose tested. The class given is functional, organism-based. The procedure, abridged:
as §1

Series [26] deals with Rattus norvegicus. The series is described as follows: Effective dose for half-maximal decrease in the accumulation of 5-hydroxytryptophan (5-HTP) in reserpinized rat brain limbic area by sc administration; partial response at the highest dose tested. In kind it is functional, organism-based. The procedure, abridged:
as §1

Series [27] relates to Rattus norvegicus. The series is described as follows: post-synaptic agonistic effects by increase in locomotor activity at the dose of 2.2 umol/kg, sc in reserpinized rat. The class given is functional.
Series [28] relates to Rattus norvegicus. The series is described as follows: post-synaptic agonistic effects by increase in locomotor activity at the dose of 1.0 umol/kg, sc in reserpinized rat. The class given is functional. The procedure, abridged:
as §3

D(2) dopamine receptor, sequence (P61169 whole entry): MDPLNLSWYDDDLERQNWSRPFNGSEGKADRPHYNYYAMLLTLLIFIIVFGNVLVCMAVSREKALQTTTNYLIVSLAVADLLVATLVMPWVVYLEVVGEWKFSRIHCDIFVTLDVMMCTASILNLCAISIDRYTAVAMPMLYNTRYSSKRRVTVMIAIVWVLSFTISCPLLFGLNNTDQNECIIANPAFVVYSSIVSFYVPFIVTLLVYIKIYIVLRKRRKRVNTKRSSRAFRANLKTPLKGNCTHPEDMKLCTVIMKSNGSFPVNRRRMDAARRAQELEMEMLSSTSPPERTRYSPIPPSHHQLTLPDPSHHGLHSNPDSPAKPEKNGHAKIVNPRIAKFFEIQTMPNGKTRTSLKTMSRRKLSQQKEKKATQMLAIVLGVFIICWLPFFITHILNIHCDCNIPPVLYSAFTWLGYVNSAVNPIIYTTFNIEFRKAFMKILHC

As for `CCCN(CCC)C1CCc2c(cccc2OC)C1` (stereo not drawn), the ED50 result (in the series with Rattus norvegicus [1]; with Rattus norvegicus [3]; in series [9]; in the series with Rattus norvegicus [11]) was “inactive” each time. The ED50 – broadly, the dose that gives a 50% effect, or the effect in half of the subjects – is 0.3 µmol/kg in series [2]; 0.2 µmol/kg in [4]; 0.4 µmol/kg in [5]; 0.01 µmol/kg in series [6]; 0.3 µmol/kg in [7]; 0.5 µmol/kg in [8]. The results for the ED50 in series [10] and in [12] were 0.2 µmol/kg and 0.02 µmol/kg, respectively. The Ki (usually a measure of affinity in units of concentration, obtained from inhibition or displacement) at D(2) dopamine receptor was 100 nM; in series [13] it was 440 nM.

With `CCCN(CCC)C1CCc2cccc(OS(=O)(=O)C(F)(F)F)c2C1` (stereo not drawn), the ED50 result is “Weak activity” in series [14]; 1.2 µmol/kg in series [2]; 1.2 µmol/kg in series [5]; 5.9 µmol/kg in series [16]; “Weak activity” in series [18]; 30 µmol/kg in series [7]. In addition, the ED50 in series [8] is 1.5 µmol/kg; in series [20], 10 µmol/kg; in series [21] it was “Weak activity”; in [22] it was “Weak activity”; in series [23] it was 15 µmol/kg. Besides, in [15], the half-life (commonly the time needed for the level to fall by half in the phase considered) is 1.5 h. In addition, the Counts/30 in the series with Rattus norvegicus [17] came out at 110 min. Also, the ED50 entry in series [9] is “inactive”. The Ratio in series [19] amounted to 11.2. In addition, the values for the inhibition constant (Ki) (on D(2) dopamine receptor; in series [13]) were 670 nM and 9.6 nM, respectively. Further, in the series filed under Rattus norvegicus [24], the Behavioral syndrome result was “Partially active”.

Take `CCCN(CCC)C1CCc2ccc(OC)cc2C1` (stereo not drawn): the ED50 result (in [14]; with Rattus norvegicus [25]; in the series with Rattus norvegicus [26]; in series [18]) was “Weak activity” each time. Also, the ED50 result (in the series on Rattus norvegicus [3]; in series [9]) was “inactive” in each case.

On to `CCCN(CCC)[C@@H]1CCc2ccc(O)cc2C1`, for which the ED50 result with Rattus norvegicus [1], in the series with Rattus norvegicus [3] and with Rattus norvegicus [11] was “inactive” in each case. For the same compound, in the series with Rattus norvegicus [27], the Counts/30 came out at 100 counts/30 min. The Ki in series [13] came to 3260 nM. Moreover, the Behavioral observation result in the series listed under Rattus norvegicus [24] was “Partially active”.

For the compound `CCCN(CCC)C1CCc2ccc(O)cc2C1` (stereo not drawn), the ED50 entry (in the series with Rattus norvegicus [1]; with Rattus norvegicus [3]; in series [9]; in the series on Rattus norvegicus [11]) was “inactive” in each case. The Counts/30 in the series with Rattus norvegicus [28] worked out at 160 counts/30 min. Further, the 50% effective dose (ED50) in series [6] and in series [12] was 0.03 µmol/kg in each case. In series [13], this compound displayed an inhibitory constant (Ki) of 2800 nM. For the same compound, the Behavioral observation entry in the series filed under Rattus norvegicus [24] was “Partially active”.
